# Assay outcomes: PubChem, several laboratories
# CAL PDZ FP-1 = untagged CAL PDZ binding inhibitors, primary screen, biochemical, fluorescence polarization, HTS; purified CAL PDZ, TMR-peptide fluorescence polarization, 1 h; inhibition, % at 24.9 µM; AID 602252, 2012; 300,000 compounds, 0.92% hits; Golgi-associated PDZ and coiled-coil motif-containing protein (Homo sapiens), Q9HD26;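 active = mean inhibition of at least 30% with at least half of replicates also reaching 30%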
# PDI inh = inhibitors of human PDI, primary screen, biochemical, turbidity, single point, plate reader. Protein disulfide-isomerase (Homo sapiens), P07237. PDI insulin aggregation turbidity, A650, 90 min. inhibition, % at 10 µM. 350,000 compounds, 0.052% hits;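 active = mean inhibition across replicates of 30% or more, whatever share of single replicates reach that level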
# ERp5 block = inhibitors of ERp5-driven insulin aggregation, primary screen, biochemical, turbidity, absorbance 650 nm, single point; Protein disulfide-isomerase A6 (Homo sapiens), Q15084; 90 min; inhibition, % at 9.99 µM; 350,000 compounds, 0.05% hits;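 active = mean replicate inhibition above about 25%, with every replicate also reaching it, limit read from the data, passing the limit was not always enough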
# Rin1 Abl inh = inhibitors of Rin1-Abl protein binding, primary screen, biochemical, TR-FRET; Tyrosine-protein kinase ABL1 (Homo sapiens) + Ras and Rab interactor 1 (Homo sapiens), …; inhibition, % at 7.35 µM; 360,000 compounds, 0.4% hits; in the data active = inhibition above about 5%, passing the limit was not always enough
# ERAP1 inh = human ERAP1 aminopeptidase inhibitors, primary screen, biochemical, single point, plate reader | 340,000 compounds, 0.15% hits | inhibition, % at 10.7 µM | recombinant ERAP1, Leu-AMC fluorescence, 60 min | AID 652197, 2013;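 active = mean replicate inhibition of at least 30%, or all replicates individually reaching that 30% level; inactive = mean below 30% and not every replicate reaching it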
# Target sequence (Q9NZ08 whole entry, looked up): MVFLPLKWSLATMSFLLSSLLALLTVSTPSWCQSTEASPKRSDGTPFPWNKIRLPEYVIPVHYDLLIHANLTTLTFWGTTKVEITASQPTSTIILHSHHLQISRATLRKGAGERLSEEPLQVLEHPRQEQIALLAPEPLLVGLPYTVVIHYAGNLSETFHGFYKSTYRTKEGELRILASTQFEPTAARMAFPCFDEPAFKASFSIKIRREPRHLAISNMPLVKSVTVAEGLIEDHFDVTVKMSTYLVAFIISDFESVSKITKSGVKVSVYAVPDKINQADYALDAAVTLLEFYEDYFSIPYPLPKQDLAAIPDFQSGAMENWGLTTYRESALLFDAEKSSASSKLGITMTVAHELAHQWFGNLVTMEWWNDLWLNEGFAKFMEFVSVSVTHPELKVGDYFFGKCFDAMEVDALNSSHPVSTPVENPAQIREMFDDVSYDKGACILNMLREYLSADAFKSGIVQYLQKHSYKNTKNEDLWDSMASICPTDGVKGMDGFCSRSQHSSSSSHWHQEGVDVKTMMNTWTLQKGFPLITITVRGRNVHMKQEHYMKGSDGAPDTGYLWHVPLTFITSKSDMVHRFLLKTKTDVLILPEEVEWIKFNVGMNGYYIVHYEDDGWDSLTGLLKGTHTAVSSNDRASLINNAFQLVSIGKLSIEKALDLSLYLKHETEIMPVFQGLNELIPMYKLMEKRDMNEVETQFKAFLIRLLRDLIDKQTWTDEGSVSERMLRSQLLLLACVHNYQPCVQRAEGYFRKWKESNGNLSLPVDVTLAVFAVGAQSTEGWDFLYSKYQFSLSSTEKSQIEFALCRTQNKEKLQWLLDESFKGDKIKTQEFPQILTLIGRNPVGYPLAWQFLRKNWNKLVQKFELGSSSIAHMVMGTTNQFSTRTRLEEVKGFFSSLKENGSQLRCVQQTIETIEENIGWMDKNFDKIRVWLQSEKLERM
# CAL PDZ FP-2 = CAL PDZ peptide-binding inhibitors, primary screen, biochemical, fluorescence polarization, Cer-tagged CAL PDZ, HTS; inhibition, % at 20 µM; AID 504414, 2011; Golgi-associated PDZ and coiled-coil motif-containing protein (Homo sapiens), Q9HD26; purified CAL PDZ, TMR-peptide fluorescence polarization, 1 h; 330,000 compounds, 0.02% hits;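 active = highest replicate inhibition of at least 40%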
#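 System: tagged CAL PDZ domain. Schedule: 1 h room-temperature incubation prior to read. Signal: fluorescence polarization (mP). Measure: percent inhibition from loss of millipolarization.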
# A number is an active result; i = inactive; nt = no result shown. Shown are actives, neighbours in structure and some others; about 1.1% of the full set was active somewhere.
SMILES,CAL PDZ FP-1,PDI inh,ERp5 block,Rin1 Abl inh,ERAP1 inh,CAL PDZ FP-2
Cc1ccc(S(=O)(=O)N[C@H](C(=O)OCC(=O)NC(=O)C2CCCCC2)C(C)C)cc1,154,i,i,i,i,i
CCC(=O)Nc1ccc2c(c1)OC[C@H](C)N(Cc1cccnc1)C[C@H](C)[C@H](OC)CN(C)C2=O,nt,nt,28.6,nt,i,nt
CC1(C)CC(=O)N(c2cccc(Cl)c2)C(=O)C1,i,i,i,i,i,i
CCCCC(NS(=O)(=O)c1ccc(OC)cc1)C(=O)O (centres undefined),49.2,i,nt,i,nt,i
N=c1c(C(=O)NCC2CCCO2)cc2c(=O)n3ccccc3nc2n1C1CCCCC1 (centres undefined),i,i,i,i,121,i
O=C(NCC[C@H]1CC[C@H](NC(=O)c2ccncc2)[C@@H](CO)O1)Nc1ccc(Cl)cc1,nt,nt,i,nt,i,nt
Cc1ccc(C(=O)n2nc(-c3ccccc3)nc2NCc2ccco2)cc1,i,i,i,i,i,i
COc1ccc(-[n+]2c(C)cc(/C=C3\Sc4ccccc4N3C)cc2C)cc1,i,i,i,i,i,i
CCCC(C)NC(=O)CN(Cc1ccco1)S(=O)(=O)c1ccccc1 (centres undefined),nt,i,i,i,i,i
CCC(C)NC(=S)Nc1ccccc1 (centres undefined),75,i,i,i,i,i
CCCCN(CC)CCCNC(=O)c1cn(CC(C)C)c(=O)c2c1c1ccccc1n2C,i,i,i,i,i,i
O=C(c1ccccc1)c1ccc(OCC(O)CN2CCCCC2)cc1 (centres undefined),i,i,nt,i,nt,i
COC(=O)CC1OCC=C2CN3CCC45C6=CC(=O)C(=O)C([N+](=O)[O-])=C6NC4C1C2CC35 (centres undefined),nt,85.0,i,i,i,nt
Cc1cccn2c(=O)c3cc(C(=O)NCc4ccccc4)c(=N)n(CCCN4CCOCC4)c3nc12,i,i,i,i,i,i
CO[C@@H]1CN(C)C(=O)c2cc(NC(C)=O)ccc2OC[C@H](C)N(C(=O)c2ccc(F)cc2)C[C@@H]1C,nt,nt,i,nt,i,nt
CC12CCC3c4ccc(O)cc4CCC3C1CCC2=O (centres undefined),i,45.3,i,i,i,i
COc1ccc(S(=O)(=O)NCCc2ccncc2)cc1,63.0,i,i,i,nt,i
COc1ccc(/C=C/CN2CCCC(CO)(Cc3cccc(Cl)c3)C2)cc1 (centres undefined),54.4,i,i,i,i,i
CC(NC(=S)NC(=O)c1ccccc1Br)c1ccccc1 (centres undefined),76.7,i,i,i,i,nt
CC1(c2nnc(-c3ccc(Cl)cc3)o2)CC(c2ccncc2)=NO1 (centres undefined),i,i,i,i,i,i
Cc1nc(NCCCN2CCOCC2)c2cnn(-c3ccccc3)c2n1,36,i,i,i,i,i
C[C@H](NC(=O)N1CCn2c1nc1ccccc12)C(=O)N1CCCCC1,42,i,i,i,i,i
O=C(O)c1ccc2c(=O)n(-c3ccccc3)c(=S)[nH]c2c1,i,i,i,i,i,i
Cc1nc(SCC(=O)O)c(C#N)c2c1CCCC2,76,i,i,i,i,i
COc1ccc(CNC(=O)C[C@@H]2C=C[C@H](NC(=O)Nc3ccc4c(c3)OCO4)[C@@H](CO)O2)cc1,nt,nt,i,nt,i,nt
SMILES,CAL PDZ FP-1,PDI inh,ERp5 block,Rin1 Abl inh,ERAP1 inh,CAL PDZ FP-2
CCCS(=O)(=O)c1nc(S(=O)(=O)c2ccc(C)cc2)c(N2CCC3(CC2)OCCO3)s1,57.1,i,i,i,i,i
Cc1nn2c3ccccc3nc2c2ccccc12,nt,i,nt,i,nt,42.5
CCN(CC)S(=O)(=O)c1ccc(N2CCOCC2)c(NS(=O)(=O)c2ccc(C)cc2)c1,i,i,i,i,i,i
COc1ccc(CNCc2c(O)c(Cl)cc3c(C)c(C)c(=O)oc23)c(OC)c1,32,i,i,i,i,i
C[C@H](CO)N1C[C@H](C)[C@@H](CN(C)C(=O)Cc2ccncc2)Oc2ncc(C3=CCCC3)cc2C1=O,nt,nt,i,nt,i,nt
O=S(=O)(Nc1cccc(-c2cn3c(n2)SCC3)c1)c1ccccc1F,i,i,i,i,36.6,i
COc1ccc(NC(=O)CSc2nnnn2-c2ccc(OC)cc2)cc1,i,i,nt,i,nt,i
COc1ccc(S(=O)(=O)Nc2ccc3c(c2)CC(=O)N([C@H](C)CO)C[C@H](C)[C@@H](CN(C)Cc2ccc4c(c2)OCO4)O3)cc1,nt,nt,i,nt,i,nt
CC(=O)OC(COC1C[C@@H]2CC[C@@]1(C)C2(C)C)C[N+]1(C)CCCCC1 (some centres undefined),i,i,i,i,100,i
COc1c(O)cc2oc(-c3ccc(O)cc3)cc(=O)c2c1O,i,i,i,i,i,i
COC(=O)[C@@H]1[C@@H](CO)[C@@H]2Cn3c(ccc(-c4ccccc4)c3=O)[C@@H]2N1CCc1ccccc1,nt,nt,i,nt,i,nt
CCCNC(=O)C[C@H]1CC[C@@H]2[C@@H](COc3ccc(NC(=O)C4CCOCC4)cc3C(=O)N2C)O1,nt,nt,i,nt,i,nt
CCCCN(CC)CCNC(=O)Cn1cnc2sc(C)c(S(=O)(=O)N3CCOCC3)c2c1=O,i,i,nt,i,nt,i
CN(CC(=O)NCc1ccc(F)cc1)CC(=O)Nc1ccc(Cl)c(C(F)(F)F)c1,nt,i,i,i,i,i
Cc1nc2ncccn2c1-c1csc(Nc2ccc(O)cc2)n1,i,53,i,i,i,i
CC(=O)N(C)C[C@@H]1Oc2cc(C#Cc3cccc(F)c3)ccc2S(=O)(=O)N([C@H](C)CO)C[C@@H]1C,nt,nt,i,nt,i,nt
C[C@@H]1CN([C@@H](C)CO)C(=O)c2cc(-c3ccccc3)cnc2O[C@H]1CN(C)C(=O)Cc1cccnc1,nt,nt,i,nt,i,nt
CCCCN(CC)CCNC(=O)Cn1cnc2sc(C)c(S(=O)(=O)N3CCC(C)CC3)c2c1=O,44,i,i,i,i,i
Cc1cc(C)c2c(c1)/C(=N/NC(=O)c1ccc(O)cc1)CCC2,69,i,i,i,i,i
Cc1c(C(=O)N2CCN(S(=O)(=O)c3ccccc3)CC2)oc2ccc(Br)cc12,32,i,i,i,i,i
COc1ccc(CN(C)C[C@@H]2Oc3ccc(NC(=O)C4CCCCC4)cc3CC(=O)N([C@H](C)CO)C[C@H]2C)cc1,nt,nt,i,nt,i,nt
CC1CCN(Cc2nnnn2CCCC(=O)NCC(C)(C)N2CCOCC2)CC1,i,i,i,i,i,i
COc1cc(/C=N/Nc2nc3ccccc3s2)ccc1OC(=O)c1ccccc1F,72.2,i,i,i,i,i
O=C1OC2(CCCCC2)OC(=O)C1=CNc1nccs1,i,i,nt,i,nt,i
